The source made the active and inactive calls. The rule behind the calls is not given here.
How the values were obtained:
Colletotrichum fragariae [1] = experiment: Antifungal activity against Colletotrichum fragariae assessed as size of growth inhibitory zone at concentration of 2 mM in volume of 2 ul of EtOH measured after 4 days by TLC based direct bioautography assay; assay type: functional
In short: (§1)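 Direct TLC bioautography on silica plates against Colletotrichum species. Technical-grade fungicide standards (without formulation) were spotted at 2 µL of 2 mM in 95% ethanol. Inhibitory zone size was read 4 days after treatment. Diffuse zones were taken to mark suppressive activity. Values are means and standard deviations of zone size, with means separated by ANOVA and Fisher's protected LSD (P = 0.05).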

[2] = tested on: Colletotrichum gloeosporioides; experiment: Antifungal activity against Colletotrichum gloeosporioides assessed as diffuse inhibitory zone at concentration of 2 mM in volume of 2 ul of EtOH measured after 4 days by TLC based direct bioautography assay; assay type: functional, organism-based; in short: as §1
Colletotrichum acutatum [3] = experiment: Antifungal activity against Colletotrichum acutatum assessed as diffuse inhibitory zone at concentration of 2 mM in volume of 2 ul of EtOH measured after 4 days by TLC based direct bioautography assay; assay type: functional, organism-based; in short: as §1
Colletotrichum fragariae [4] = experiment: Antifungal activity against Colletotrichum fragariae assessed as size of growth inhibitory zone at concentration of 2 mM in volume of 4 ul of acetone measured after 4 days by TLC based direct bioautography assay; assay type: functional
In short: (§2)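 Direct TLC bioautography on silica plates, dose–response from 2 to 12 µL of a 2 mM solution spotted per plate. Benomyl, cyprodinil, azoxystrobin and captan served as standards at 2 µL of 2 mM in ethanol. Inhibitory zone size was measured 4 days after treatment. Experiments were repeated multiple times, and mean zones were compared by ANOVA with Fisher's protected LSD (P 0.05).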

[5] = tested on: Colletotrichum gloeosporioides; experiment: Antifungal activity against Colletotrichum gloeosporioides assessed as size of growth inhibitory zone at concentration of 2 mM in volume of 4 ul of acetone measured after 4 days by TLC based direct bioautography assay; assay type: functional; in short: as §2
Colletotrichum acutatum [6] = experiment: Antifungal activity against Colletotrichum acutatum assessed as size of growth inhibitory zone at concentration of 2 mM in volume of 4 ul of acetone measured after 4 days by TLC based direct bioautography assay; assay type: functional; in short: as §2
[7] = tested on: Colletotrichum gloeosporioides; experiment: Antifungal activity against Colletotrichum gloeosporioides assessed as size of growth inhibitory zone at concentration of 2 mM in volume of 2 ul of EtOH measured after 4 days by TLC based direct bioautography assay; assay type: functional; in short: as §1
Colletotrichum acutatum [8] = experiment: Antifungal activity against Colletotrichum acutatum assessed as size of growth inhibitory zone at concentration of 2 mM in volume of 2 ul of EtOH measured after 4 days by TLC based direct bioautography assay; assay type: functional; in short: as §1
Colletotrichum fragariae [9] = experiment: Antifungal activity against Colletotrichum fragariae assessed as size of growth inhibitory zone at concentration of 2 mM in volume of 12 ul of acetone measured after 4 days by TLC based direct bioautography assay; assay type: functional; in short: as §2
[10] = tested on: Colletotrichum gloeosporioides; experiment: Antifungal activity against Colletotrichum gloeosporioides assessed as size of growth inhibitory zone at concentration of 2 mM in volume of 10 ul of acetone measured after 4 days by TLC based direct bioautography assay; assay type: functional; in short: as §2
Botrytis cinerea [11] = experiment: Antifungal activity against Botryotinia fuckeliana assessed as growth inhibition at 3.0 uM after 72 hr by 96-well microdilution broth assay; assay type: functional; settings: read-out: GI
In short: (§3)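 96-well microdilution broth dose–response. Final treatment concentrations were 0.3, 3.0 and 30.0 µM, alongside an azoxystrobin fungicide standard. Plates were lidded and incubated in a growth chamber, and growth was read as absorbance at 620 nm. Each concentration was run in duplicate, with three independent experiments. Results are reported as mean growth inhibition with standard errors for each fungus and dose.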

Colletotrichum acutatum [12] = experiment: Antifungal activity against Colletotrichum acutatum assessed as size of growth inhibitory zone at concentration of 2 mM in volume of 6 ul of acetone measured after 4 days by TLC based direct bioautography assay; assay type: functional; in short: as §2
Colletotrichum acutatum [13] = experiment: Antifungal activity against Colletotrichum acutatum assessed as size of growth inhibitory zone at concentration of 2 mM in volume of 12 ul of acetone measured after 4 days by TLC based direct bioautography assay; assay type: functional; in short: as §2
Colletotrichum fragariae [14] = experiment: Antifungal activity against Colletotrichum fragariae assessed as size of growth inhibitory zone at concentration of 2 mM in volume of 10 ul of acetone measured after 4 days by TLC based direct bioautography assay; assay type: functional; in short: as §2
Botrytis cinerea [15] = experiment: Antifungal activity against Botryotinia fuckeliana assessed as growth inhibition at 0.3 uM after 72 hr by 96-well microdilution broth assay; assay type: functional; settings: read-out: GI; in short: as §3
[16] = tested on: Colletotrichum gloeosporioides; experiment: Antifungal activity against Colletotrichum gloeosporioides assessed as size of growth inhibitory zone at concentration of 2 mM in volume of 2 ul of acetone measured after 4 days by TLC based direct bioautography assay; assay type: functional; in short: as §2
[17] = tested on: Colletotrichum gloeosporioides; experiment: Antifungal activity against Colletotrichum gloeosporioides assessed as size of growth inhibitory zone at concentration of 2 mM in volume of 6 ul of acetone measured after 4 days by TLC based direct bioautography assay; assay type: functional; in short: as §2
Colletotrichum acutatum [18] = experiment: Antifungal activity against Colletotrichum acutatum assessed as size of growth inhibitory zone at concentration of 2 mM in volume of 8 ul of acetone measured after 4 days by TLC based direct bioautography assay; assay type: functional; in short: as §2
[19] = tested on: Colletotrichum gloeosporioides; experiment: Antifungal activity against Colletotrichum gloeosporioides assessed as size of growth inhibitory zone at concentration of 2 mM in volume of 12 ul of acetone measured after 4 days by TLC based direct bioautography assay; assay type: functional; in short: as §2
Colletotrichum fragariae [20] = experiment: Antifungal activity against Colletotrichum fragariae assessed as size of growth inhibitory zone at concentration of 2 mM in volume of 6 ul of acetone measured after 4 days by TLC based direct bioautography assay; assay type: functional; in short: as §2
[21] = tested on: Colletotrichum gloeosporioides; experiment: Antifungal activity against Colletotrichum gloeosporioides assessed as size of growth inhibitory zone at concentration of 2 mM in volume of 8 ul of acetone measured after 4 days by TLC based direct bioautography assay; assay type: functional; in short: as §2
Colletotrichum acutatum [22] = experiment: Antifungal activity against Colletotrichum acutatum assessed as size of growth inhibitory zone at concentration of 2 mM in volume of 10 ul of acetone measured after 4 days by TLC based direct bioautography assay; assay type: functional; in short: as §2
[23] = tested on: Colletotrichum gloeosporioides; experiment: Antifungal activity against Colletotrichum gloeosporioides assessed as growth inhibition at 0.3 to 30 uM after 72 hr by 96-well microdilution broth assay; assay type: functional, organism-based; in short: as §3
Colletotrichum fragariae [24] = experiment: Antifungal activity against Colletotrichum fragariae assessed as size of growth inhibitory zone at concentration of 2 mM in volume of 8 ul of acetone measured after 4 days by TLC based direct bioautography assay; assay type: functional; in short: as §2
Phomopsis obscurans = experiment: Antifungal activity against Phomopsis obscurans assessed as growth inhibition at 0.3 to 30 uM after 72 hr by 96-well microdilution broth assay; assay type: functional, organism-based; settings: Paraphomopsis obscurans; in short: as §3
Colletotrichum fragariae [25] = experiment: Antifungal activity against Colletotrichum fragariae assessed as size of growth inhibitory zone at concentration of 2 mM in volume of 2 ul of acetone measured after 4 days by TLC based direct bioautography assay; assay type: functional; in short: as §2
Colletotrichum acutatum [26] = experiment: Antifungal activity against Colletotrichum acutatum assessed as growth inhibition at 0.3 to 30 uM after 72 hr by 96-well microdilution broth assay; assay type: functional, organism-based; in short: as §3
Colletotrichum acutatum [27] = experiment: Antifungal activity against Colletotrichum acutatum assessed as size of growth inhibitory zone at concentration of 2 mM in volume of 2 ul of acetone measured after 4 days by TLC based direct bioautography assay; assay type: functional; in short: as §2
Colletotrichum fragariae [28] = experiment: Antifungal activity against Colletotrichum fragariae assessed as growth inhibition at 0.3 to 30 uM after 72 hr by 96-well microdilution broth assay; assay type: functional, organism-based; in short: as §3
Fusarium oxysporum = experiment: Antifungal activity against Fusarium oxysporum assessed as growth inhibition at 0.3 to 30 uM after 72 hr by 96-well microdilution broth assay; assay type: functional, organism-based; in short: as §3
Botrytis cinerea [29] = experiment: Antifungal activity against Botryotinia fuckeliana assessed as growth inhibition at 30 uM by 96-well microdilution broth assay; assay type: functional; settings: read-out: GI; in short: as §3

## Cc1cc(C2CC2)nc(Nc2ccccc2)n1 [CYPRODINIL]
Colletotrichum fragariae [1]
  Activity: 23 mm
[2]
  inhibition: Active
Colletotrichum acutatum [3]
  inhibition: Active

## C=C1C=CC(C(C)C)CC1 (stereo not drawn) [BETA-PHELLANDRENE]
Colletotrichum fragariae [4]
  Activity: 0 mm
[5]
  Activity: 0 mm
Colletotrichum acutatum [6]
  Activity: 0 mm

## CCCCNC(=O)n1c(NC(=O)OC)nc2ccccc21 [BENOMYL]
Colletotrichum fragariae [1]
  Activity: 21.3 mm
[2]
  inhibition: Active
Colletotrichum acutatum [3]
  inhibition: Active

## CO/C=C(/C(=O)OC)c1ccccc1Oc1cc(Oc2ccccc2C#N)ncn1 [AZOXYSTROBIN]
Colletotrichum fragariae [1]
  Activity: 23 mm
[2]
  inhibition: Active
Colletotrichum acutatum [3]
  inhibition: Active

## CCCCCCCCCCCCCCCC(=O)O [PALMITIC ACID]
Colletotrichum fragariae [4]
  Activity: 0 mm
[5]
  Activity: 0 mm
Colletotrichum acutatum [6]
  Activity: 0 mm

## O=C1C2CC=CCC2C(=O)N1SC(Cl)(Cl)Cl (stereo not given) [CAPTAN]
Colletotrichum fragariae [1]
  Activity: 15 mm
[7]
  Activity: 18.9 mm
Colletotrichum acutatum [8]
  Activity: 11.5 mm

## CC(C)=CCC[C@](C)(O)[C@@H]1CC=C(C)CC1 (relative stereo) [LEVOMENOL]
Colletotrichum fragariae [9]
  Activity: 11.5 mm
[10]
  Activity: 9 mm
Botrytis cinerea [11]
  inhibition of growth at 3 µM: 47.3%
Colletotrichum acutatum [12]
  Activity: 7.5 mm
Colletotrichum acutatum [13]
  Activity: 11 mm
Colletotrichum fragariae [14]
  Activity: 9.5 mm
Botrytis cinerea [15]
  inhibition of growth at 0.3 µM: 46.5%
[16]
  Activity: 5 mm
[17]
  Activity: 7.5 mm
Colletotrichum acutatum [18]
  Activity: 7.5 mm
[19]
  Activity: 11.5 mm
Colletotrichum fragariae [20]
  Activity: 7 mm
[21]
  Activity: 8 mm
Colletotrichum acutatum [22]
  Activity: 9.5 mm
[23]
  growth inhibition (GI): inactive
Colletotrichum fragariae [4]
  Activity: 6.5 mm
[5]
  Activity: 5.5 mm
Colletotrichum fragariae [24]
  Activity: 8 mm
Phomopsis obscurans
  growth inhibition (GI): inactive
Colletotrichum fragariae [25]
  Activity: 5 mm
Colletotrichum acutatum [26]
  growth inhibition (GI): inactive
Colletotrichum acutatum [27]
  Activity: 5.5 mm
Colletotrichum fragariae [28]
  growth inhibition (GI): inactive
Fusarium oxysporum
  growth inhibition (GI): inactive
Colletotrichum acutatum [6]
  Activity: 8 mm

## C=C1CCC2CC1C2(C)C (stereo not drawn) [BETA-PINENE]
Colletotrichum fragariae [4]
  Activity: 0 mm
[5]
  Activity: 0 mm
Colletotrichum acutatum [6]
  Activity: 0 mm

## Cc1ccc(C(C)C)cc1O [CARVACROL]
Botrytis cinerea [29]
  inhibition of growth at 30 µM: 36.9%

## C=C1CCC[C@]2(C)CC[C@@H](C(C)(C)O)C[C@@H]12 [BETA-EUDESMOL]
Colletotrichum fragariae [4]
  Activity: 0 mm
[5]
  Activity: 0 mm
Colletotrichum acutatum [6]
  Activity: 0 mm

Reference: ChEMBL document CHEMBL3044643, “Chemical composition and antifungal activity of Arnica longifolia, Aster hesperius, and Chrysothamnus nauseosus essential oils” (2007)
